Screens as filed in PubChem BioAssay.
Shown are actives, neighbours in structure and some others; about 5.6% of the full set was active somewhere.
CHOP inh: blocks CHOP induction under ER stress; CHO-K1 CHOP-promoter luciferase, tunicamycin-induced, 15-18 h; inhibition, % at 10 µM; 220,000 tested, 3.8% active;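 active means compounds that reduced the stress-induced luciferase reporter signal by more than about 70% of percent inhibition, limit read from the data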
NR3A LBD binder: NR3A (human) ligand-binding domain modulation. NR3A LBD differential scanning fluorimetry, Tm shift; 0% = protein alone, 100% = glycine-bound protein. AID 1259313. Tm shift relative to glycine control, % at 25 µM. 340,000 tested, 2.5% active;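 active means melting temperature shift of at least 10% of the positive control shift, at one fixed dose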
XBP1 UPR activ: adaptive UPR (XBP1) activation | 330,000 tested, 0.33% active | CHO-XBP1 luciferase reporter, IRE1-XBP1 UPR activation, luminescence; percent of tunicamycin response, DMSO as zero | AID 463104 | activation, % at 20 µM;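 active means versus positive control, 20 µM dose yields 30% or more activation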
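Test system: CHO-XBP1 luciferase reporter cells | Buffer or medium: Serum-containing F12 medium, 10% FBS | Schedule: 6 h compound exposure at 37 °C, 5% CO2 | Detection: Steady-Glo luciferase glow luminescence, 10 min after reagent addition | Read-out basis: Activation, % of tunicamycin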
MPTP inh: blocks calcium-induced mitochondrial swelling | 360,000 tested, 1.4% active | inhibition, % at 10 µM | isolated mouse mitochondria, Ca2+ swelling absorbance, 30 min;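 active means inhibition of 50% or more, scaled per plate between neutral and stimulator controls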
UPR CHOP act: apoptotic UPR (CHOP) activation. 330,000 tested, 0.34% active. CHO-CHOP luciferase reporter, luminescence; percent of tunicamycin response over DMSO baseline. AID 449763. activation, % at 10 µM;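 active means at 10 µM dose, activation of 40% or more, normalized to positive control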
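Assay system: CHO cells with stable CHOP pathway luciferase reporter; Buffer or medium: F12 plus 10% serum; Times: 16-18 h cell attachment, then 6 h compound exposure, 37 °C; Signal: luciferase luminescence; Read-out basis: percent activation relative to tunicamycin control; Control set: tunicamycin high control, DMSO low control.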
aDG glyco up: increases alpha dystroglycan glycosylation. Pro5-aDG cells, alpha-DG glycosylation AlphaScreen (IIH6); 0% Pro5, 100% B10-LARGE cell signal. activation, % at 10 µM. 360,000 tested, 0.22% active. AID 624168;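 active means activation of at least 8% versus controls, or a plate z-score of at least 8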;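 further: Pro5 are CHO cells carrying HIG-tagged alpha-DG that lacks glycosylation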
Rh123 counter: Rhodamine 123 counter-screen of mitochondrial pore hits; shares compounds with MPTP inh; isolated mitochondria, membrane potential, Rhodamine 123 fluorescence; inhibition, % at 10 µM; 5,000 tested, 78% active; AID 624504; in the data active means inhibition above about 22%
MPTP abs DR: dose response confirmation of mitochondrial permeability transition pore inhibitors | 780 tested, 58% active | IC50, µM | AID 651561 | isolated mitochondria swelling, absorbance | shares compounds with MPTP inh; in the data active means IC50 below about 20 µM
MPTP counter DR: counter-screen for mitochondrial permeability transition pore inhibitors, dose response | IC50, µM | isolated mitochondria counterscreen, fluorescence read-out | 780 tested, 49% active | AID 651564 | shares compounds with MPTP inh; in the data active means IC50 below about 80 µM
Of the large screens only hits and unclear results are named; the others gave an inactive call (follow-up assays come after a bar, where shown).

CC1=NN(c2nc(-c3ccc(Cl)cc3)cs2)C(=O)C1	NR3A LBD binder 19, MPTP inh 60 | Rh123 counter inactive | MPTP abs DR 13 | MPTP counter DR <2.5
Cc1ccc2[nH]c(=O)c(CN(CCCN(C)C)C(=S)NCCc3ccccc3)cc2c1	MPTP inh 86 | Rh123 counter inactive | MPTP abs DR 12 | MPTP counter DR inactive
COc1ccc(/C=C/C(=O)NC(=S)NNC(=O)c2c(-c3ccccc3)noc2C)cc1	none
N#CC(C#N)=C(Nc1ccc(F)cc1)SCc1cccc(Br)c1	CHOP inh 71, NR3A LBD binder 25, MPTP inh 91 (no result: XBP1 UPR activ, UPR CHOP act) | Rh123 counter 89
CC(=O)COc1ccc2c(-c3cccc([N+](=O)[O-])c3)cc(=O)oc2c1	none
Cc1ccc(NC(=S)NC(NC(=O)c2ccccc2)C(Cl)(Cl)Cl)c(C)c1 (stereo unspecified)	NR3A LBD binder 15, MPTP inh 73 | Rh123 counter 81
CC(C)(C)c1ccc(NC(=O)COc2ccc(-n3ccnc3)cc2)cc1	CHOP inh 74, MPTP inh 107 | Rh123 counter 94
O=C(NC(NC(=S)Nc1ccc(Cl)cc1Cl)C(Cl)(Cl)Cl)c1cccc([N+](=O)[O-])c1 (stereo unspecified)	NR3A LBD binder 21, MPTP inh 94 | Rh123 counter 80
COc1ccccc1NC(=O)c1cc2cc(Br)ccc2cc1O	CHOP inh 88, NR3A LBD binder 32, MPTP inh 80 (no result: XBP1 UPR activ, UPR CHOP act) | Rh123 counter 28
CC(C)(C)N/N=C/c1cc(Cl)cc([N+](=O)[O-])c1O	MPTP inh 93 | Rh123 counter 54
Cc1ccccc1NC(=S)NC(NC(=O)c1ccccc1C)C(Cl)(Cl)Cl (stereo unspecified)	MPTP inh 78 | Rh123 counter 88
CSCCC(NC(=O)c1ccc(Cl)cc1)C(=O)OCC(=O)Nc1ccc(C#N)cc1 (stereo unspecified)	MPTP inh 50.4 | Rh123 counter 44.2
COc1ccc(CC(=O)Nc2cccc(S(=O)(=O)N3CCCCCC3)c2)cc1OC	CHOP inh 70.6, MPTP inh 87.1 (no result: XBP1 UPR activ, UPR CHOP act) | Rh123 counter 80.9
CC1CCN(S(=O)(=O)c2nnc(NC(=O)c3cccc([N+](=O)[O-])c3)s2)CC1	NR3A LBD binder 11, MPTP inh 82 (no result: CHOP inh) | Rh123 counter 42
CCN1C(=O)C(CC(=O)Nc2ccc(F)cc2)N(Cc2ccco2)C1=S (stereo unspecified)	none
CC1(C)CCC(=O)N2CC[C@H]3C[C@H](OC(=O)Nc4ccc(Br)cc4)C[C@@H]1[C@H]32	MPTP inh 68.8 (no result: CHOP inh) | Rh123 counter 86.7
CC(C)n1cc(C(=O)NC2CC(C)(C)Cc3c2cnn3-c2ccccc2)cn1 (stereo unspecified)	none (no result: CHOP inh)
Cc1ccc(C(=O)NCC(=O)N(C)Cc2ccccc2C)s1	none (no result: CHOP inh, NR3A LBD binder, XBP1 UPR activ, UPR CHOP act)
O=Cc1cn(-c2ccccc2)nc1-c1ccccc1	none (no result: CHOP inh)
Cc1ccc(NC(=O)COC(=O)Cc2c[nH]c3ccccc23)cc1C	none (no result: CHOP inh)
CCOC(=O)c1c(NC(=O)CSc2nnc(C)c(=O)[nH]2)sc(C)c1-c1ccc(C)cc1	MPTP inh 70.0 | Rh123 counter 61.7
COc1ccc(SC[C@H](Cc2ccccc2)N2CC[C@@H](NC(=O)OCc3ccccc3)CCC2=O)cc1	none (no result: CHOP inh)
C=C(C)C1Cc2c(C)nn(-c3ccccc3)c2C1 (stereo unspecified)	none
Cc1cc(Nc2ccc([N+](=O)[O-])cc2)nc2ccccc12	NR3A LBD binder 39.3, MPTP inh 75.7 | Rh123 counter 58.5
CC1(OC(=O)CCc2ccccc2)C(=O)C=C2C=C(c3ccc(C#N)cc3)N(CCc3c[nH]c4ccccc34)C=C2C1=O (stereo unspecified)	none
CCOc1cc(/C=N/O)cc(Br)c1OCC	none
c1ccc2c(c1)N1CCCN=C1N2CCN1CCCCC1	none
Cc1ccc2nc(-c3ccc(N4C(=O)CC(N5CCN(CCO)CC5)C4=O)cc3)sc2c1 (stereo unspecified)	MPTP inh 94.5 | Rh123 counter inactive | MPTP abs DR 18.6 | MPTP counter DR inactive
Cc1onc(-c2ccccc2)c1C(=O)NNC(=S)NC(=O)c1ccc(Cl)cc1Cl	CHOP inh 86, MPTP inh 104 | Rh123 counter 33
O=C(CSc1nc2ccccc2s1)Nc1ccc(Cl)c(C(=O)O)c1	none
CCOc1ccc(C(=O)NC(=S)Nc2ccc(NC(=O)c3ccco3)c(C)c2)cc1[N+](=O)[O-]	none
Cc1nc2sccc2c(=O)n1N	none
Cc1ccc(NC(=O)NC2(C(=O)NCc3ccccc3)CCCCC2)cc1	none
Cc1cc(F)ccc1-c1cc(C(=O)NCc2cc(C(F)(F)F)cc(C(F)(F)F)c2)[nH]n1	MPTP inh 84 (no result: CHOP inh, NR3A LBD binder, XBP1 UPR activ, UPR CHOP act) | Rh123 counter 104
NNC(=O)c1cc(C2CC2)nc2ccc(Br)cc12	none (no result: CHOP inh)
N#Cc1cccc(NC(=O)COc2ccc(-n3ccnc3)cc2)c1	MPTP inh 62 | Rh123 counter inactive | MPTP abs DR inactive | MPTP counter DR 19
CCOC(=O)c1cc2c(C)n(-c3ccc(C)cc3)c(C)c2ccc1=O	MPTP inh 82 | Rh123 counter 35
CCCCc1ccc(S(=O)(=O)NNC(=S)NCc2ccco2)cc1	MPTP inh 83 | Rh123 counter 65
COc1ccc(C)cc1NC(=O)c1ccccc1NS(=O)(=O)c1ccc(Cl)s1	NR3A LBD binder 16.8, MPTP inh 88.1 | Rh123 counter 61.0
O=C(Nc1nnc(C(F)(F)F)s1)C1COc2ccccc2O1 (stereo unspecified)	MPTP inh 84 | Rh123 counter 78
CC(C)(NO)/C(=N\O)c1ccc(Cl)cc1	none
CCCCOc1ccc(C(=O)Nc2ccncc2)cc1	MPTP inh 102 (no result: CHOP inh) | Rh123 counter 111
CC(C)C(OC(=O)c1oc2ccccc2c1CSC1CCCCC1)C(=O)NC(N)=O (stereo unspecified)	none (no result: NR3A LBD binder, MPTP inh, aDG glyco up)
CC(C)C(=O)NCCc1nc(-c2ccc(Cl)cc2)no1	none (no result: CHOP inh)
CCOC(=O)CSc1nc2c(sc(=S)n2-c2ccccc2OC)c(=O)n1-c1ccccc1OC	none (no result: CHOP inh)
CC1CCCCN1C(=O)CSc1nc(C2CC2)nc2ccccc12 (stereo unspecified)	none (no result: CHOP inh)
